In ChEMBL document CHEMBL1138270, “Antimycobacterial activities of novel 1-(cyclopropyl/tert-butyl/4-fluorophenyl)-1,4-dihydro- 6-nitro-4-oxo-7-(substituted secondary amino)-1,8-naphthyridine-3-carboxylic acid” (J Med Chem, 2007):
Converted amounts (≈) assume the structure as drawn.

Key:
Mus musculus [1] = experiment: Phototoxicity in Swiss Albino mouse assessed as ear erythema at 140 mg/kg, po after 72 hrs of irradiation; type: organism-based; design: dose 140 mg/kg, route oral; conditions: in vivo
Mus musculus [2] = experiment: Phototoxicity in Swiss Albino mouse assessed as ear erythema at 140 mg/kg, po after 96 hrs of irradiation; type: organism-based; design: dose 140 mg/kg, route oral; conditions: in vivo
Mus musculus [3] = experiment: Phototoxicity in Swiss Albino mouse assessed as ear erythema at 140 mg/kg, po after 4 hrs of irradiation; type: organism-based; design: dose 140 mg/kg, route oral; conditions: in vivo
Mus musculus [4] = experiment: Phototoxicity in UV light irradiated Swiss Albino mouse assessed ear erythema at 140 mg/kg, po; type: organism-based; design: dose 140 mg/kg, route oral; conditions: in vivo
Mus musculus [5] = experiment: Phototoxicity in Swiss Albino mouse assessed as ear erythema at 140 mg/kg, po after 24 hrs of irradiation; type: organism-based; design: dose 140 mg/kg, route oral; conditions: in vivo
Mus musculus [6] = experiment: Phototoxicity in Swiss Albino mouse assessed as ear thickness at 140 mg/kg, po after 4 hrs of irradiation; type: organism-based; design: dose 140 mg/kg, route oral; conditions: in vivo
How it was run: (§1)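 Female Swiss albino mice (~2 months, 20-25 g) were fasted ≥18 h and given 140 mg/kg orally by gavage; controls received 0.5% Na-CMC vehicle at 10 mL/kg. UVA started right after dosing, 4 h (~18 J/cm2). Ear thickness was measured before dosing and at 4, ~24, 48, 72 and 96 h, reported as mean of left and right ears ± SEM.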

Mus musculus [7] = experiment: Phototoxicity in Swiss Albino mouse assessed as ear thickness at 140 mg/kg, po after 24 hrs of irradiation; type: organism-based; design: dose 140 mg/kg, route oral; conditions: in vivo; how it was run: as §1
Vero = experiment: Cytotoxicity against Vero cells after 72 hrs by MTT assay; type: cell-based; conditions: Chlorocebus sabaeus
How it was run: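 Vero cells were exposed to serially diluted compound up to 62.5 µg/mL for 72 h. Viability was read by cellular conversion of MTT to formazan (CellTiter 96 non-radioactive proliferation assay), and IC50 was derived.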

Mus musculus [8] = experiment: Phototoxicity in Swiss Albino mouse assessed as ear thickness at 140 mg/kg, po after 48 hrs of irradiation; type: organism-based; design: dose 140 mg/kg, route oral; conditions: in vivo; how it was run: as §1
Mus musculus [9] = experiment: Phototoxicity in UV light irradiated Swiss Albino mouse assessed as ear thickness at 140 mg/kg, po; type: organism-based; design: dose 140 mg/kg, route oral; conditions: in vivo; how it was run: as §1
[10] = Inhibition of Mycobacterium smegmatis DNA gyrase supercoiling activity; design: species or system Mycolicibacterium smegmatis
How it was run: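 Gyrase purified from M. smegmatis was preincubated with compound in DMSO (5% DMSO in reaction). 400 ng relaxed pUC18 was added in 35 mM Tris-HCl pH 7.5, 5 mM MgCl2, 25 mM K-glutamate, 2 mM spermidine, 2 mM ATP, BSA, tRNA and 5% glycerol, 1 h at 37 °C. Samples were heat-inactivated, run on 1% agarose in TAE, and ethidium-stained; IC50 was derived.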

Mus musculus [11] = experiment: Phototoxicity in Swiss Albino mouse assessed as ear thickness at 140 mg/kg, po after 72 hrs of irradiation; type: organism-based; design: dose 140 mg/kg, route oral; conditions: in vivo; how it was run: as §1
[12] = tested on: Mycobacterium tuberculosis; experiment: Antimycobacterial activity against Mycobacterium tuberculosis H37Rv by agar dilution method; type: functional
How it was run: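 MIC was determined by agar dilution, in duplicate.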

[13] = tested on: Mycolicibacterium smegmatis; experiment: Antimicrobial activity against Mycobacterium smegmatis by agar dilution method; type: functional
How it was run: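 Agar dilution against M. smegmatis ATCC 14468; MIC determined in duplicate.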

Mus musculus [14] = experiment: Phototoxicity in Swiss Albino mouse assessed as ear erythema at 140 mg/kg, po after 48 hrs of irradiation; type: organism-based; design: dose 140 mg/kg, route oral; conditions: in vivo
Mus musculus [15] = experiment: Phototoxicity in Swiss Albino mouse assessed as ear thickness at 140 mg/kg, po after 96 hrs of irradiation; type: organism-based; design: dose 140 mg/kg, route oral; conditions: in vivo; how it was run: as §1
[16] = tested on: Mycobacterium tuberculosis; experiment: Antimycobacterial activity against Mycobacterium tuberculosis ATCC 35801 infected CD1 mouse assessed as spleen bacterial count at 50 mg/kg, ip after 35 days post infection; type: functional; conditions: route intraperitoneal
How it was run: (§2)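 CD-1 mice were infected intravenously via the caudal vein with about 10⁷ viable M. tuberculosis ATCC 35801. Intraperitoneal treatment began 10 days after inoculation and ran for 10 days. At 35 days post-infection, spleens and right lungs were homogenized, serially diluted 10-fold and plated on 7H10 agar at 37 °C in ambient air for 4 weeks. Counts were compared with vehicle-treated controls and given as log CFU ± SEM.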

[17] = tested on: Mycobacterium tuberculosis; experiment: Antimycobacterial activity against Mycobacterium tuberculosis ATCC 35801 infected CD1 mouse assessed as lung bacterial count at 50 mg/kg, ip after 35 days post infection; type: functional; conditions: route intraperitoneal; how it was run: as §2
[18] = tested on: Mycobacterium tuberculosis; experiment: Antimycobacterial activity against Mycobacterium tuberculosis ATCC 35801 infected CD1 mouse assessed as lung bacterial count at 25 mg/kg, ip after 35 days post infection; type: functional; conditions: route intraperitoneal; how it was run: as §2
[19] = tested on: Mycobacterium tuberculosis; experiment: Antimycobacterial activity against Mycobacterium tuberculosis ATCC 35801 infected CD1 mouse assessed as spleen bacterial count at 25 mg/kg, ip after 35 days post infection; type: functional; conditions: route intraperitoneal; how it was run: as §2
Mus musculus [20] = experiment: Toxicity in C57BL/6 mouse at 500 mg/kg; type: organism-based; design: dose 500 mg/kg; conditions: in vivo
How it was run: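 Maximum tolerated dose study in female C57BL/6 mice: single escalating doses of 100, 300 and 500 mg/kg, 3 mice/dose.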

SMILES	Activity (Mus musculus [1])	Activity (Mus musculus [2])	Activity (Mus musculus [3])	Activity (Mus musculus [4])	Activity (Mus musculus [5])	Activity (Mus musculus [6]) [mm]	Activity (Mus musculus [7]) [mm]	IC50 (Vero) [µM]	Activity (Mus musculus [8]) [mm]	Activity (Mus musculus [9]) [mm]	IC50 [10] [µM]	Activity (Mus musculus [11]) [mm]	MIC [12] [µM]	MIC [13] [µM]	Activity (Mus musculus [14])	Activity (Mus musculus [15]) [mm]	other results
O=C(O)c1cn(-c2ccc(F)cc2)c2nc(N3CCSCC3)c([N+](=O)[O-])cc2c1=O	Non-toxic	Non-toxic	Non-toxic	Non-toxic	Non-toxic	0.27	0.26	72.6	0.26	0.25	> 232	0.29	0.44 (≈ 0.189 µg/mL)	1.81 (≈ 0.779 µg/mL)	Non-toxic	0.29	–
COc1c(N2CCNC(C)C2)c(F)cc2c(=O)c(C(=O)O)cn(C3CC3)c12 (stereo not given) [GATIFLOXACIN]	–	–	–	–	–	–	–	> 155	–	–	–	–	1.04 (≈ 0.39 µg/mL)	2.08 (≈ 0.781 µg/mL)	–	–	Log10 cfu [16]: 6.92; Log10 cfu [17]: 6.02
NNC(=O)c1ccncc1 [ISONIAZID]	–	–	–	–	–	–	–	> 456	–	–	–	–	0.36 (≈ 0.0494 µg/mL)	45.6 (≈ 6.25 µg/mL)	–	–	Log10 cfu [18]: 5.86; Log10 cfu [19]: 4.71
CC1CN(c2nc3c(cc2[N+](=O)[O-])c(=O)c(C(=O)O)cn3-c2ccc(F)cc2)CC(C)O1 (stereo not given)	Non-toxic	Non-toxic	Non-toxic	Non-toxic	Non-toxic	0.25	0.28	141	0.27	0.26	226	0.3	0.43 (≈ 0.19 µg/mL)	1.79 (≈ 0.792 µg/mL)	Non-toxic	0.3	–
CC(C)(C)n1cc(C(=O)O)c(=O)c2cc([N+](=O)[O-])c(N3CCSCC3)nc21	Non-toxic	Non-toxic	Non-toxic	Non-toxic	Non-toxic	0.28	0.28	79.6	0.29	0.27	102	0.3	0.99 (≈ 0.389 µg/mL)	1.99 (≈ 0.781 µg/mL)	Non-toxic	0.32	–
O=C(O)c1cn2c(n1)CN(c1nc3c(cc1[N+](=O)[O-])c(=O)c(C(=O)O)cn3-c1ccc(F)cc1)CC2	Non-toxic	Non-toxic	Toxic	Non-toxic	Toxic	0.32	0.33	> 126	0.32	0.27	> 202	0.33	0.38 (≈ 0.188 µg/mL)	1.58 (≈ 0.781 µg/mL)	Non-toxic	0.33	–
CC1(C)COCN1c1nc2c(cc1[N+](=O)[O-])c(=O)c(C(=O)O)cn2C(C)(C)C	Toxic	Toxic	Non-toxic	Non-toxic	Non-toxic	0.28	0.26	> 160	0.29	0.24	256	0.3	0.1 (≈ 0.039 µg/mL)	3.99 (≈ 1.56 µg/mL)	Toxic	0.3	Log10 cfu [16]: 5.13; Log10 cfu [17]: 5.6; Activity (Mus musculus [20]): Non-toxic
CCn1cc(C(=O)O)c(=O)c2cc(F)c(N3CCNC(C)C3)c(F)c21 (stereo not given) [LOMEFLOXACIN]	Toxic	Toxic	Toxic	Toxic	Toxic	0.4	0.48	–	0.53	0.31	–	0.64	–	–	Toxic	0.6	–
